Screening data as filed in PubChem.
MPTP inh: inhibitors of mitochondrial permeability transition pore; inhibition, % at 10 µM; isolated mouse mitochondria, Ca2+ swelling absorbance, 30 min; actives 1.4% (n = 360,000);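 active means inhibition of 50% or more, scaled per plate between neutral and stimulator controls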
T cruzi inh: T. cruzi replication inhibition; actives 1.4% (n = 300,000); inhibition, % (no concentration beside the values); T. cruzi beta-gal in NIH3T3, luminescence, 90 h;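 active means mean inhibition across valid replicates above about 55%, limit read from the data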;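 further: signal also drops with host cell toxicity which is not excluded here; higher percent means less beta-gal luminescence so fewer parasites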
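Read-out: Parasite load inhibition, % | Test system: Mouse NIH/3T3 fibroblasts infected with β-gal-expressing T. cruzi Tulahuen C4 | Amount: 5,000 cells/well | Medium: DMEM, 2% fetal bovine serum | Signal: GalScreen β-gal luminescence, detergent lysis, 60 min | Timing: 3 h attach, ≥90 h co-culture | Also added: Tulahuen C4 trypomastigotes, 5000/well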
Lipid droplet: hepatic lipid droplet formation modulation; AID 1656; inhibition, % at 6.5 µM; AML12 mouse hepatocytes, oleate lipid droplets, BODIPY imaging; actives 0.4% (n = 240,000);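 active means lipid droplet intensity inhibited by at least 50%, with more than 500 cells counted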
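Material: mouse AML12 hepatocyte cell line, fixed after treatment; Timing: compound with oleate, overnight; Technique: high-content imaging of BODIPY-stained droplets and DAPI nuclei; Probe or stimulus: oleate, 100 µM final; Dosing: compound at 6.5 µM only.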
Redox H2O2 prof: compounds producing H2O2 with reducing agent – biochemical, NIH compound library profiling, artefact control for MLSCN library redox annotation, primary screen; DTT-dependent redox cycling H2O2, phenol red/HRP absorbance; 100% = 100 µM peroxide control, 0% = buffer; activation, % at 10 µM; actives 0.03% (n = 200,000);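 active means activation of at least 50% relative to the plate's high and low controls in the primary single-dose screen; inactive means activation below 50%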;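 further: compound incubated with DTT at 0.8 mM final as the reducing agent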
Lmaj promast: reduces viability of Leishmania major promastigotes; actives 9% (n = 200,000); resazurin fluorescence viability; inhibition, % at 10 µM; AID 1063; in the data active means inhibition above about 50%;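 further: promastigotes grown with compound for 44 hours at 28 °C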
Of the large screens only hits and unclear results are named; the others gave an inactive call. The sample as a whole holds a higher share of hits than the screen did.

C/C(=N\NC(=S)Nc1ccc(F)cc1)c1ccc2c(c1)OCCO2	Lmaj promast 77
COc1ccccc1CN1CC(C(=O)NCc2cc(F)cc(C(F)(F)F)c2)CCC1=O (centres undefined)	none (no result: Redox H2O2 prof, Lmaj promast)
Cc1nn(Cc2c(Cl)cccc2Cl)c(C)c1NC(=O)c1cn(-c2ccccc2)nc1-c1ccccc1	Lmaj promast 83 (no result: Lipid droplet)
COCCNC(=S)NC1CC2CCCC(C1)N2Cc1ccco1 (centres undefined)	none (no result: Lipid droplet)
CCOc1ccc(NC(=S)NN2C(C)CCCC2C)cc1 (centres undefined)	Lmaj promast 51
COc1ccccc1C(NC(C)=O)c1cc(Cl)c2cccnc2c1O (centres undefined)	T cruzi inh 60.7 (no result: Redox H2O2 prof, Lmaj promast)
CC(=O)c1c(C)n(-c2ccccc2)c2ccc(OCC(O)CN3CCOCC3)cc12 (centres undefined)	none (no result: Lipid droplet)
Cc1[nH]c2ccccc2c1CCN(Cc1cccnc1)C(=S)NC(C)(C)C	none (no result: Lipid droplet, Redox H2O2 prof, Lmaj promast)
CSC1=NC(C)(C)C=C(/C=C/c2ccc(Cl)cc2Cl)N1	Lmaj promast 71.7
Cc1ccc(CSc2nc(N)cc(=O)[nH]2)cc1	none (no result: Lipid droplet, Redox H2O2 prof, Lmaj promast)
Cc1ccc(Cn2c(C)cc3c(c2=O)C(c2cccs2)C(C#N)=C(N)O3)cc1 (centres undefined)	none (no result: Lipid droplet)
CCC(C)NC(=S)Nc1ccccc1 (centres undefined)	none (no result: Redox H2O2 prof, Lmaj promast)
CC(C)(C)c1cc(NC(=O)Nc2ccc(Br)cc2Cl)no1	none
COc1ccc(NC(=S)N(CCCN2CCCC2)Cc2cccs2)cc1	Lmaj promast 80
CCN1C(=O)[C@H]2[C@@H](c3ccc(-c4ccc(C(C)=O)cc4)cc3)N3CCCC[C@@]3(C(=O)OC)[C@H]2C1=O	none (no result: Lipid droplet, Redox H2O2 prof, Lmaj promast)
CC1=C(C#N)C(c2cccnc2)C2=C(CC(c3ccc(Cl)cc3)CC2=O)N1 (centres undefined)	T cruzi inh 60, Lmaj promast 100
Cc1ccc(F)cc1NC(=O)COC(=O)C1CCN(c2ccc(C(F)(F)F)cn2)CC1	none (no result: Lipid droplet, Redox H2O2 prof, Lmaj promast)
Cc1ccccc1C(=O)NC1CC2CCC(C1)N2Cc1ccccc1 (centres undefined)	Lmaj promast 86
O=C(O)c1cccc(S(=O)(=O)N2CCC(n3nnc4cc(C(F)(F)F)ccc43)CC2)c1	none (no result: Redox H2O2 prof, Lmaj promast)
c1ccc2c(c1)[nH]c1c(N3CCC4(CC3)OCCO4)ncnc12	none
OC(CNC1CCCc2ccccc21)COc1c(Cl)cccc1Cl (centres undefined)	Lmaj promast 93.3
CS(=O)(=O)N1CCC(C(=O)Nc2ccc(Cl)cc2Cl)CC1	none (no result: T cruzi inh, Lipid droplet, Redox H2O2 prof, Lmaj promast)
COc1ccc2nc3oc(C(=O)NC4CCN(Cc5ccccc5)CC4)cc3cc2c1	Lmaj promast 100 (no result: T cruzi inh)
C/C(=N/Nc1cc(-c2ccccc2)nc(-c2ccccc2)n1)c1ccc(O)cc1	Lmaj promast 89
CCNC(=O)c1ccc2c(c1)C1C3CCC(C3)C1C(c1ccccc1)N2 (centres undefined)	none
O=C(N/N=C/c1ccccc1F)NC12CC3CC(CC(C3)C1)C2	T cruzi inh 57 (no result: Redox H2O2 prof, Lmaj promast)
CCOc1ccc(C(=O)CC(C(=O)O)N2CCCCC2)cc1 (centres undefined)	none (no result: T cruzi inh, Lipid droplet, Redox H2O2 prof, Lmaj promast)
CCn1c(SCC(=O)N(C)CC(=O)Nc2ccc(OC)cc2)nnc1-c1ccco1	none (no result: Lipid droplet, Redox H2O2 prof, Lmaj promast)
Cc1conc1NC(c1cccs1)c1ccc2cccnc2c1O (centres undefined)	Lmaj promast 99 (no result: MPTP inh, Lipid droplet)
COc1cc2c(c(Br)c1N)-c1cc(Br)c(N)cc1C2=O	none (no result: T cruzi inh, Lipid droplet, Redox H2O2 prof, Lmaj promast)
N#CC1=C2N=C(N)c3ccccc3N2C2=C(C(=O)CCC2)C1c1cccc(Cl)c1 (centres undefined)	Lmaj promast 81
Cc1c(C(=O)Nc2ccc(-c3nnc4n3CCCCC4)cc2)oc2ccc(Br)cc12	T cruzi inh 61
CC1CCc2c(sc(NC(=O)Cn3cnc([N+](=O)[O-])n3)c2C(N)=O)C1 (centres undefined)	T cruzi inh 68
Cn1c(=O)c2c(nc(SCC(=O)N(C3CCCCC3)C3CCCCC3)n2C)n(C)c1=O	none (no result: MPTP inh, T cruzi inh, Lipid droplet)
COc1ccc(Nc2nc(Nc3ccc(OC)cc3OC)nc(N3CCN(C)CC3)n2)c(OC)c1	Lmaj promast 77
CCn1cc(C(=O)NCC(OC)OC)c(=O)c2cc(S(=O)(=O)N3CCC(C)CC3)ccc21	none (no result: Redox H2O2 prof, Lmaj promast)
CN(C)S(=O)(=O)c1cccc(NC(=S)NC2CCCCC2)c1	none
OCCN1CCN(Cc2cc(Cl)c3cccnc3c2O)CC1	Lmaj promast 100 (no result: Lipid droplet)
COCOc1cc(O)c(C(=O)/C=C/c2ccccc2)c(OCOC)c1	none (no result: Lipid droplet, Redox H2O2 prof, Lmaj promast)
Cc1sc2ccccc2[n+]1CC(=O)c1ccccc1	none (no result: Redox H2O2 prof, Lmaj promast)
CC(C)(C)C(=O)N1CCN(c2ccc(NC(=O)c3ccc([N+](=O)[O-])o3)cc2)CC1	none (no result: Redox H2O2 prof, Lmaj promast)
C[C@H](O)[C@@H]1C(=O)N2CCc3c([nH]c4ccccc34)[C@@H]2C[C@@H]1N(C)Cc1ccc2c(c1)OCO2	none (no result: T cruzi inh, Lipid droplet, Redox H2O2 prof, Lmaj promast)
Clc1ccc(CN=C(Nc2ccccc2)NC2CCCCC2)cc1	Lmaj promast 95
CCC(C)[C@H](NS(=O)(=O)c1ccc(C)cc1)C(=O)N1CCC(C(=O)N[C@@H](Cc2ccccc2)C(=O)O)CC1 (some centres undefined)	none (no result: Redox H2O2 prof, Lmaj promast)
O=C(COC(=O)Cc1c(Cl)cccc1Cl)NCCC1=CCCCC1	none
Cn1nc(N)c2ncc(-c3ccc(Cl)cc3)nc21	none (no result: T cruzi inh, Lipid droplet, Redox H2O2 prof, Lmaj promast)
C/C(=C\c1ccccc1F)C(=O)c1c(C)cc(C)[nH]c1=O	none (no result: Redox H2O2 prof, Lmaj promast)
CCCCc1nc(C(N)=O)c2[nH]c(=O)n(-c3ccc(OCC)cc3)c2n1	none (no result: Redox H2O2 prof, Lmaj promast)
Cc1ccc(CCNS(=O)(=O)c2cc(Br)cnc2N)cc1	none (no result: Redox H2O2 prof, Lmaj promast)
CC(C)(C)c1ccc(-n2nc(C(N)=O)c(O)cc2=O)cc1	none
COc1ccc(CNC(=O)COC(=O)c2ccc(F)c(S(=O)(=O)N3CCOCC3)c2)cc1	none (no result: T cruzi inh, Lipid droplet, Redox H2O2 prof, Lmaj promast)
CCOc1cccc(OCCCCN2CCCCC2)c1	Lmaj promast 97 (no result: Lipid droplet)
O=C(NC1CCCC1)C(c1ccc(F)cc1)N(Cc1ccc(F)cc1)C(=O)CCl (centres undefined)	Lmaj promast 100.0
O=c1c2ccccc2[nH]c(=S)n1Cc1ccc2c(c1)OCO2	none
Cc1ccc2c(c1)cc(CN(Cc1ccc3c(c1)OCO3)C(=O)c1ccccc1)c1nnnn12	Lmaj promast 59 (no result: Lipid droplet)
CCOC(=O)C1(Cc2ccccc2C(F)(F)F)CCN(CC2CC2)CC1	Lmaj promast 57
Cc1ccc(S(=O)(=O)N(C)Cc2ccc(C(=O)N/N=C/c3ccc(OC(F)F)cc3OC(F)F)cc2)cc1	Lmaj promast 55
COC(=O)c1c(C)c2c(C)cc3ccccn3c-2c1C(=O)OC	none
COCCn1c(C)cc(C(=O)COC(=O)c2ccc[nH]c2=O)c1C	Lmaj promast 57
CCN(c1ccccc1)S(=O)(=O)c1ccc(C(=O)Oc2ccc(C(C)=O)cc2)cc1	Lmaj promast 50
CNc1nc(SCc2ccccc2Cl)nc2c1CCCC2	Lmaj promast 87.7
Cc1ccc(Cn2c(SCCN3CCCCC3)nc3c2c(=O)n(C)c(=O)n3C)cc1	Lmaj promast 99 (no result: Lipid droplet)
C=CCOC(=O)C1=C(C)NC(C)=C(C(=O)OCC=C)C1c1cn(-c2ccccc2)nc1-c1ccco1	none
CCOC(=O)c1c(C)n(C)c2ccc(OCC(O)CN3C(=O)c4ccccc4S3(=O)=O)cc12 (centres undefined)	none (no result: T cruzi inh)
